Measured values taken from ChEMBL document CHEMBL1158582, “Novel DNA intercalators without basic side chains as efficient antitumor agents: design, synthesis and evaluation of benzo-[c,d]-indol-malononitrile derivatives” (Bioorg Med Chem, 2010).
Calls of active or inactive are those of the source. The calls are words filed in the database; no cut-off is given here.

How the values were obtained:
[1] = test system: Nucleic Acid; assay: Induction of DNA damage-mediated relaxation of Escherichia coli super coiled pBR322 DNA assessed as formation of open circular form-2 DNA after 3 hrs under light condition by UV transilluminator; assay type: nucleic-acid assay
In short: (§1)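 Supercoiled pBR322 (25 ng/µL) in 20 mM Tris–HCl pH 7.5 with 50 µM compound under light irradiation for 3 h; irradiated DNA alone as control. Products resolved on 1% agarose in 0.5× TAE containing 0.5 µg/mL EB, 80 V, 1.5 h.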

[2] = test system: MCF7; assay: Cytotoxicity against human MCF7 cells after 48 hrs by MTT assay; assay type: functional, cell-based; details: MCF7, 48 h
In short: (§2)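 MTT assay, cells incubated 48 h with a range of compound concentrations. MTT (5 mg/mL in PBS) added, 3 h, formazan dissolved in lysis buffer (200 g/L SDS, 50% formamide, pH 4.7), absorbance read at 570 nm. At least three independent experiments; mean percent absorbance plotted against concentration to give IC50.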

[3] = test system: Nucleic Acid; assay: Induction of DNA damage-mediated relaxation of Escherichia coli super coiled pBR322 DNA assessed as formation of linear form-3 DNA after 12 hrs under dark condition by UV transilluminator; assay type: nucleic-acid assay
In short: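 Supercoiled pBR322 (25 ng/µL) in 20 mM Tris–HCl pH 7.5 with 50 µM compound, 12 h at 4 °C in the dark. Quenched with loading buffer; 1% agarose gel in 0.5× TAE with 0.5 µg/mL EB, 80 V, 1.5 h.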

[4] = test system: SMMC-7721; assay: Cytotoxicity against human SMMC7721 cells after 48 hrs by MTT assay; assay type: functional, cell-based; details: SMMC-7721, 48 h; in short: as §2
[5] = test system: Nucleic Acid; assay: Binding affinity to DNA assessed as decrease in ethidium bromide fluorescence at 5 uM by fluorescence spectroscopy; assay type: nucleic-acid assay
In short: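 Fluorescence displacement of ethidium bromide bound to DNA; loss of EB fluorescence taken as displacement by the test agent. Compound alone with DNA measured as a control for the compound's own fluorescence.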

[6] = test system: Nucleic Acid; assay: Binding affinity to calf thymus DNA assessed as DNA intercalation at 100 uM by UV-visible spectrophotometry; assay type: nucleic-acid assay; details: Bos taurus; 25 uM; in the assay text read “at 25 uM” for “at 100 uM”
In short: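 UV–vis titration: compound fixed at 25 µM, CT DNA concentration increased; bathochromic shift and hypochromicity taken as the sign of intercalation, isosbestic point followed.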

[7] = test system: Nucleic Acid; assay: Induction of DNA damage-mediated relaxation of Escherichia coli super coiled pBR322 DNA assessed as formation of linear form-3 DNA after 3 hrs under light condition by UV transilluminator; assay type: nucleic-acid assay; in short: as §1
[8] = test system: Nucleic Acid; assay: Binding affinity to calf thymus DNA assessed as increase in DNA viscosity by viscometric titration; assay type: nucleic-acid assay; details: Bos taurus
In short: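 CT DNA sonicated 10 min and filtered through 0.45 µm membrane; DNA 100 µM. Titrations in an Ubbelohde viscometer in a thermostated bath held at 25 ± 0.1 °C.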

Row | SMILES | Activity [1] | IC50 [2] | Activity [3] | IC50 [4] | Activity [5] | Activity [6] | Activity [7] | Activity [8]
1 | N#CC(C#N)=c1c2cccc3cccc(c32)n1CCBr | Active | 5380 nM | Active | 210 nM |  |  |  | 
2 | C#CCn1c(=C(C#N)C#N)c2cccc3cccc1c32 | Active | 12500 nM | Active | 728 nM | Active | Active | Active | Active
3 | CC(=O)n1c(=C(C#N)C#N)c2cccc3cccc1c32 | Active | 3 nM | Active | 115 nM |  | Active |  | 
4 | C=CCn1c(=C(C#N)C#N)c2cccc3cccc1c32 | Active | 4730 nM | Active | 175 nM |  |  | Active | 
5 | N#CC(C#N)=c1c2cccc3cccc(c32)n1C(=O)c1ccccc1 | Active | 15300 nM | Active | 8800 nM |  | inactive |  | 
6 | N#CC(C#N)=c1c2cccc3cccc(c32)n1CCCCl | Active | 6930 nM | Active | 354 nM |  |  |  | 
7 | N#CCn1c(=C(C#N)C#N)c2cccc3cccc1c32 | Active | 13500 nM | Active | 260 nM |  |  | Active | 
